Results from BindingDB's records for PubMed 36760746 (n/a, 2023).

What follows are compounds tested against Induced myeloid leukemia cell differentiation protein Mcl-1 (Homo sapiens, UniProt Q07820) (assay: Inhibition of FITC-labelled BAK BH3 peptide to 6His-MBP tagged recombinant human MCL-1 (172 to 327 residues) expressed in Escherichia coli assessed as inhibition constant by fluorescence polarization competition assay).
Method in brief: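 Fluorescence polarization competition: compounds titrated into a mixture of MCL-1 (residues 172–327) and FITC-labelled BAK BH3 peptide. Displacement of the peptide was followed by the change in polarization, and Ki was derived from the competition titration.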

Chain of Induced myeloid leukemia cell differentiation protein Mcl-1 (Q07820 whole entry, the tested form may be a part): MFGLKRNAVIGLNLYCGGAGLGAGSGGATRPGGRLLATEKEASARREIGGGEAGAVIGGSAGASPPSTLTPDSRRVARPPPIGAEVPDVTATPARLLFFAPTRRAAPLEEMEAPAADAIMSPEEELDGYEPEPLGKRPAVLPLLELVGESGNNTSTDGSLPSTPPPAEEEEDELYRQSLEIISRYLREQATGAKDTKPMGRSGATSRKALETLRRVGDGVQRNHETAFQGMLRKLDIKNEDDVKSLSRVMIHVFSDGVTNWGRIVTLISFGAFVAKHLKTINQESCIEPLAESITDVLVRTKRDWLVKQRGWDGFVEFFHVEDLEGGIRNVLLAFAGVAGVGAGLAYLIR

Row | SMILES | Ki
1 | CC(C)CN(c1ccc(C(=O)O)cc1)S(=O)(=O)c1ccc(F)cc1 [4-(4-fluoro-N-isobutylphenyl-sulfonamido) benzoic acid] | > 500 µM
2 | CC(C)CN(c1cccc(C(=O)O)c1)S(=O)(=O)c1ccccc1 [3-(N-isobutylphenyl-sulfonamido) benzoic acid] | > 500 µM
3 | CC(C)CN(c1cccc(C(=O)O)c1)S(=O)(=O)c1ccc(F)cc1 [3-(4-fluoro-N-isobutylphenyl-sulfonamido) benzoic acid] | > 500 µM
4 | CC(C)CN(c1cccc(C(=O)O)c1)S(=O)(=O)c1ccc(-c2ccccc2)cc1 [3-(N-isobutyl-[1,1'-biphenyl]-4-ylsulfonamido) benzoic acid] | > 500 µM
5 | CC(C)CN(c1ccc(C(=O)O)cc1)S(=O)(=O)c1ccccc1 [4-(N-isobutylphenyl-sulfonamido) benzoic acid] | > 500 µM
6 | CC(C)CN(c1ccc(C(=O)O)cc1)S(=O)(=O)c1ccc2ccccc2c1 [4-(N-isobutylnaphthalene-2-sulfonamido) benzoic acid] | > 500 µM
